Reference: ChEMBL document CHEMBL1143482, “Insecticidal anthranilic diamides: a new class of potent ryanodine receptor activators” (2005)
Values after ≈ are worked out from the molar mass of the structure shown.

Legend:
Format in all cases: functional
Heliothis virescens = experiment: Lethal concentration required for 50% mortality in Tobacco budworm
Procedure, shortened: (§1)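 Larvae exposed to multiple test rates, 16 insects per rate. Mortality scored 96 h post-infestation as percent control = (dead/total) × 100. LC50 in ppm, with confidence intervals, from Probit analysis with maximum quasi-likelihood curve fitting.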

Spodoptera frugiperda = experiment: Lethal concentration required for 50% mortality in Fall armyworm; procedure, shortened: as §1
Periplaneta americana = experiment: Ability to release internal calcium stores mediated by ryanodine receptor without activation of voltage-gated calcium channel of cockroach in CMT assay
Procedure, shortened: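 Embryonic Periplaneta americana neurons cultured 7–14 days on glass coverslips, loaded 30 min with Fura-2 AM (2 µM) plus 0.02% pluronic acid in saline (mM: NaCl 190, KCl 3.1, CaCl2 9.0, Tris 10.0, pH 7.2). Ratio imaging, 340/380 nm excitation, 510 nm emission, under perfusion. Caffeine 20 mM given first; only caffeine-responsive cells analysed. Test compounds applied 3 min at multiple rates (n ≥ 11).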

SMILES | LC50 (Heliothis virescens) [mg/L] | LC50 (Spodoptera frugiperda) [mg/L] | CMT (Periplaneta americana) [µM]
CCc1nc(C(F)(F)F)ncc1C(=O)Nc1c(C)cccc1C(=O)NC(C)C | 41 (≈ 104 µM) | 9 (≈ 22.8 µM) | –
Cc1cccc(C(=O)NC(C)C)c1NC(=O)c1ccc(C(F)(F)F)cc1 | > 500 | 16.9 (≈ 46.4 µM) | –
Cc1cccc(C(=O)NC(C)C)c1NC(=O)c1cc(C(F)(F)F)nn1-c1ncccc1Cl | 0.4 (≈ 0.859 µM) | 0.1 (≈ 0.215 µM) | 0.3
Cc1cccc(C(=O)NC(C)C)c1NC(=O)c1ccc(C(F)(F)F)nc1C | 327 (≈ 862 µM) | 20.7 (≈ 54.6 µM) | –
CC1(C)C(C=C(Cl)Cl)C1C(=O)OC(C#N)c1cccc(Oc2ccccc2)c1 (stereo not drawn) [ALPHA-CYPERMETHRIN] | 13.5 (≈ 32.4 µM) | 2.1 (≈ 5.04 µM) | –
Cc1cccc(C(=O)NC(C)C)c1NC(=O)c1cc(C(F)(F)F)nn1-c1cccc(Cl)c1 | > 500 | > 500 | –
CCn1nc(C(F)(F)F)cc1C(=O)Nc1c(C)cccc1C(=O)NC(C)C | 158 (≈ 413 µM) | 34.8 (≈ 91 µM) | –
CCNC(=O)c1cccc(C)c1NC(=O)c1ccc(C(F)(F)F)cc1C | > 500 | 32.8 (≈ 90 µM) | –
CCc1nc(C(F)(F)F)ccc1C(=O)Nc1c(C)cccc1C(=O)NC(C)C | 77.5 (≈ 197 µM) | 9.7 (≈ 24.7 µM) | 20.6
Cc1cccc(C(=O)NC(C)C)c1NC(=O)c1cc(C(F)(F)F)nn1C(C)C | 36.4 (≈ 91.8 µM) | 11.1 (≈ 28 µM) | –
Cc1cc(C(F)(F)F)ccc1C(=O)Nc1ccccc1C(=O)NC(C)C | > 500 | 27.3 (≈ 74.9 µM) | 39.3
Cc1cccc(C(=O)NC(C)C)c1NC(=O)c1cc(C(F)(F)F)nn1-c1ccc(Cl)cc1 | > 500 | > 500 | –
Cc1cc(C(F)(F)F)ccc1C(=O)Nc1cccc(C)c1C(=O)NC(C)C | > 500 | 77 (≈ 203 µM) | –
CC(C)NC(=O)c1cccc(Cl)c1NC(=O)c1cc(C(F)(F)F)nn1-c1ncccc1Cl | 0.4 (≈ 0.823 µM) | 0.1 (≈ 0.206 µM) | –
Cc1cccc(C(=O)NC(C)C)c1NC(=O)c1cnc(C(F)(F)F)nc1C(C)C | 42.3 (≈ 104 µM) | 9.8 (≈ 24 µM) | 26.6
Cc1cc(Cl)cc(C(=O)NC(C)C)c1NC(=O)c1cc(C(F)(F)F)nn1-c1ncccc1Cl | 0.02 (≈ 0.04 µM) | – | 0.1
Cc1cccc(C(=O)NC(C)C)c1NC(=O)c1cc(C(F)(F)F)nn1-c1ccccc1 | 354 (≈ 822 µM) | 26 (≈ 60.4 µM) | –
CNC(=O)c1cccc(C)c1NC(=O)c1ccc(C(F)(F)F)cc1C | > 500 | 60.1 (≈ 172 µM) | –
Cc1cccc(C(=O)NC(C)C)c1NC(=O)c1cc(C(F)(F)F)nn1C | 130 (≈ 353 µM) | 29.6 (≈ 80.4 µM) | 120
COC(=O)N(C(=O)N1CO[C@@]2(C(=O)OC)Cc3cc(Cl)ccc3C2=N1)c1ccc(OC(F)(F)F)cc1 [INDOXACARB] | 1.5 (≈ 2.84 µM) | 0.5 (≈ 0.947 µM) | –
Cc1cc(C(F)(F)F)ccc1C(=O)Nc1c(C)cccc1C(=O)NC(C)C | 256 (≈ 675 µM) | 20.7 (≈ 54.7 µM) | –
CC(C)NC(=O)c1cccc(Cl)c1NC(=O)c1cc(C(F)(F)F)nn1-c1ccccc1Cl | 3 (≈ 6.18 µM) | 0.1 (≈ 0.206 µM) | 0.3
Cc1cccc(C(=O)NC(C)C)c1NC(=O)c1cnc(C(F)(F)F)nc1C | 102 (≈ 269 µM) | 11.6 (≈ 30.5 µM) | –
Cc1cccc(C(=O)NC(C)C)c1NC(=O)c1cc(C(F)(F)F)nn1-c1ccccc1Cl | 3.4 (≈ 7.31 µM) | 0.05 (≈ 0.108 µM) | 0.2
Cc1cccc(C(=O)NC(C)C)c1NC(=O)c1ccc(C(F)(F)F)nc1C(C)C | 55.5 (≈ 136 µM) | 9.6 (≈ 23.6 µM) | –
